Measurements as given in ChEMBL document CHEMBL3297693, “Novel 3-arylfuran-2(5H)-one-fluoroquinolone hybrid: design, synthesis and evaluation as antibacterial agent” (Bioorg Med Chem, 2014).
Values after ≈ are worked out from the molar mass of the structure shown. One block for each compound: values may come before it.

What was measured:
[1] = system: Escherichia coli; test: Antimicrobial activity against multiple drug-resistant Escherichia coli ATCC 35218 after 8 to 10 hrs by MTT proliferation assay; type: functional
In short: (§1)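 Broth microdilution in LB medium in 96-well plates, inoculum about 10⁵ cfu/mL, serially diluted compounds, sterile medium as blank control. MTT (3 mg/mL in PBS) added, then 4–5 h at room temperature. Dye extracted with SDS lysis buffer (10% SDS, 5% isopropanol, pH about 3.5) for 8–10 h at room temperature. Absorbance read at 570 nm, control OD 1.0–2.0. MIC₅₀ reported.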

[2] = system: Bacillus subtilis; test: Antimicrobial activity against tetracycline-resistant Bacillus subtilis ATCC 6633 after 8 to 10 hrs by MTT proliferation assay; type: functional; in short: as §1
[3] = system: Staphylococcus aureus; test: Antimicrobial activity against […] Staphylococcus aureus ATCC 25923 after 8 to 10 hrs by MTT proliferation assay; type: functional; in short: as §1
[4] = Inhibition of Staphylococcus aureus TyrRS expressed in Escherichia coli assessed as tRNA aminoacylation pre-incubated for 10 mins using Escherichia coli MRE600 tRNA and L-[ring-3,5-3H]tyrosine by liquid scintillation counting
In short: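 S. aureus TyrRS overexpressed in E. coli and purified to about 98% (SDS–PAGE). Enzyme (0.2 nM) preincubated with inhibitor range 10 min at room temperature, then prewarmed mix added at 37 °C. Aliquots quenched in cold 7% TCA, filtered, scintillation counted. Kept linear, under 50% tRNA acylation.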

[5] = target: DNA gyrase (Escherichia coli, UniProt P0AES4+P0AES6); test: Inhibition of Escherichia coli DNA gyrase assessed as reduction in enzyme-mediated DNA supercoiling using relaxed pBR322 substrate incubated for 60 mins by electrophoresis method; type: protein-complex assay

SMILES: O=C1OCC(OCCN2CCN(c3cc4c(cc3F)c(=O)c(C(=O)O)cn4C3CC3)CC2)=C1c1ccc(F)cc1
- MIC50 [1]: 0.37 µg/mL (≈ 0.671 µM)
- MIC50 [2]: 0.16 µg/mL (≈ 0.29 µM)
- MIC50 [3]: 0.24 µg/mL (≈ 0.435 µM)
- IC50 [4]: 1.29 µM
- IC50 [5]: 2.84 µM

SMILES: CCn1cc(C(=O)O)c(=O)c2cc(F)c(N3CCN(CCOC4=C(c5ccccc5Cl)C(=O)OC4)CC3)cc21
- MIC50 [1]: 2.5 µg/mL (≈ 4.5 µM)
- MIC50 [2]: 0.9 µg/mL (≈ 1.62 µM)
- MIC50 [3]: 0.43 µg/mL (≈ 0.773 µM)

SMILES: CCn1cc(C(=O)O)c(=O)c2cc(F)c(N3CCN(CCOC4=C(c5cccc(Br)c5)C(=O)OC4)CC3)nc21
- MIC50 [1]: 12.2 µg/mL (≈ 20.3 µM)
- MIC50 [2]: 4.7 µg/mL (≈ 7.81 µM)
- MIC50 [3]: 13.1 µg/mL (≈ 21.8 µM)

SMILES: O=C1OCC(OCCN2CCN(c3cc4c(cc3F)c(=O)c(C(=O)O)cn4C3CC3)CC2)=C1c1ccc(Cl)cc1
- MIC50 [1]: 1.3 µg/mL (≈ 2.29 µM)
- MIC50 [2]: 0.16 µg/mL (≈ 0.282 µM)
- MIC50 [3]: 0.49 µg/mL (≈ 0.863 µM)

SMILES: O=C1OCC(OCCN2CCN(c3cc4c(cc3F)c(=O)c(C(=O)O)cn4-c3ccc(F)cc3)CC2)=C1c1ccc(Br)cc1
- MIC50 [1]: 4.2 µg/mL (≈ 6.3 µM)
- MIC50 [2]: 2.9 µg/mL (≈ 4.35 µM)
- MIC50 [3]: 11.1 µg/mL (≈ 16.7 µM)

SMILES: CCn1cc(C(=O)O)c(=O)c2cc(F)c(N3CCN(CCOC4=C(c5ccccc5F)C(=O)OC4)CC3)cc21
- MIC50 [1]: 2.7 µg/mL (≈ 5 µM)
- MIC50 [2]: 2.4 µg/mL (≈ 4.45 µM)
- MIC50 [3]: 3.3 µg/mL (≈ 6.12 µM)

SMILES: O=C1OCC(OCCN2CCN(c3cc4c(cc3F)c(=O)c(C(=O)O)cn4-c3ccc(F)cc3)CC2)=C1c1ccccc1
- MIC50 [1]: 1.2 µg/mL (≈ 2.04 µM)
- MIC50 [2]: 0.6 µg/mL (≈ 1.02 µM)
- MIC50 [3]: 0.69 µg/mL (≈ 1.17 µM)

SMILES: O=C(O)c1cn(C2CC2)c2cc(N3CCNCC3)c(F)cc2c1=O [CIPROFLOXACIN]
- MIC50 [1]: 5.65 µg/mL (≈ 17.1 µM)
- MIC50 [2]: 2.7 µg/mL (≈ 8.15 µM)
- MIC50 [3]: 6.82 µg/mL (≈ 20.6 µM)

SMILES: Cc1ccc(C2=C(OCCN3CCN(c4cc5c(cc4F)c(=O)c(C(=O)O)cn5C4CC4)CC3)COC2=O)cc1
- MIC50 [1]: 1.9 µg/mL (≈ 3.47 µM)
- MIC50 [2]: 0.39 µg/mL (≈ 0.712 µM)
- MIC50 [3]: 0.53 µg/mL (≈ 0.968 µM)

SMILES: O=C1OCC(OCCN2CCN(c3cc4c(cc3F)c(=O)c(C(=O)O)cn4-c3ccc(F)cc3)CC2)=C1c1ccc(Cl)cc1
- MIC50 [1]: 1.7 µg/mL (≈ 2.73 µM)
- MIC50 [2]: 0.51 µg/mL (≈ 0.82 µM)
- MIC50 [3]: 7.8 µg/mL (≈ 12.5 µM)

SMILES: O=C1OCC(OCCN2CCN(c3cc4c(cc3F)c(=O)c(C(=O)O)cn4-c3ccc(F)cc3)CC2)=C1c1ccccc1Cl
- MIC50 [1]: 0.72 µg/mL (≈ 1.16 µM)
- MIC50 [2]: 0.37 µg/mL (≈ 0.595 µM)
- MIC50 [3]: 0.25 µg/mL (≈ 0.402 µM)
- IC50 [4]: 6.37 µM
- IC50 [5]: 4.05 µM

SMILES: CCn1cc(C(=O)O)c(=O)c2cc(F)c(N3CCN(CCOC4=C(c5ccc(Cl)cc5)C(=O)OC4)CC3)cc21
- MIC50 [1]: 19.5 µg/mL (≈ 35.1 µM)
- MIC50 [2]: 18.5 µg/mL (≈ 33.3 µM)
- MIC50 [3]: 15.9 µg/mL (≈ 28.6 µM)

SMILES: COc1ccc(C2=C(OCCN3CCN(c4cc5c(cc4F)c(=O)c(C(=O)O)cn5C4CC4)CC3)COC2=O)cc1
- MIC50 [1]: 23.5 µg/mL (≈ 41.7 µM)
- MIC50 [2]: 2.6 µg/mL (≈ 4.61 µM)
- MIC50 [3]: 6.5 µg/mL (≈ 11.5 µM)

SMILES: O=C1OCC(OCCN2CCN(c3cc4c(cc3F)c(=O)c(C(=O)O)cn4C3CC3)CC2)=C1c1ccc(Br)cc1
- MIC50 [1]: 3.8 µg/mL (≈ 6.2 µM)
- MIC50 [2]: 2.6 µg/mL (≈ 4.25 µM)
- MIC50 [3]: 8.5 µg/mL (≈ 13.9 µM)

SMILES: CCn1cc(C(=O)O)c(=O)c2cc(F)c(N3CCN(CCOC4=C(c5ccccc5)C(=O)OC4)CC3)cc21
- MIC50 [1]: > 25 µg/mL
- MIC50 [2]: 16.6 µg/mL (≈ 31.8 µM)
- MIC50 [3]: 18.9 µg/mL (≈ 36.2 µM)

SMILES: CCn1cc(C(=O)O)c(=O)c2cc(F)c(N3CCN(CCOC4=C(c5cccc(Cl)c5)C(=O)OC4)CC3)nc21
- MIC50 [1]: 2.9 µg/mL (≈ 5.21 µM)
- MIC50 [2]: 15.3 µg/mL (≈ 27.5 µM)
- MIC50 [3]: 8.7 µg/mL (≈ 15.6 µM)

SMILES: O=C1OCC(OCCN2CCN(c3cc4c(cc3F)c(=O)c(C(=O)O)cn4-c3ccc(F)cc3)CC2)=C1c1cccc(Br)c1
- MIC50 [1]: 4.4 µg/mL (≈ 6.6 µM)
- MIC50 [2]: 0.43 µg/mL (≈ 0.645 µM)
- MIC50 [3]: 0.39 µg/mL (≈ 0.585 µM)

SMILES: O=C1OCC(OCCN2CCN(c3cc4c(cc3F)c(=O)c(C(=O)O)cn4C3CC3)CC2)=C1c1ccccc1
- MIC50 [1]: 1 µg/mL (≈ 1.87 µM)
- MIC50 [2]: 0.23 µg/mL (≈ 0.431 µM)
- MIC50 [3]: 0.64 µg/mL (≈ 1.2 µM)
- IC50 [4]: 7.12 µM
- IC50 [5]: 5.77 µM

SMILES: O=C1OCC(OCCN2CCN(c3cc4c(cc3F)c(=O)c(C(=O)O)cn4-c3ccc(F)cc3)CC2)=C1c1ccccc1OCc1ccccc1
- MIC50 [1]: 2.8 µg/mL (≈ 4.04 µM)
- MIC50 [2]: 0.58 µg/mL (≈ 0.836 µM)
- MIC50 [3]: 2.1 µg/mL (≈ 3.03 µM)

SMILES: O=C1OCC(OCCN2CCN(c3cc4c(cc3F)c(=O)c(C(=O)O)cn4-c3ccc(F)cc3)CC2)=C1c1cccc(Cl)c1
- MIC50 [1]: 0.89 µg/mL (≈ 1.43 µM)
- MIC50 [2]: 0.75 µg/mL (≈ 1.21 µM)
- MIC50 [3]: 0.44 µg/mL (≈ 0.707 µM)

SMILES: O=C1OCC(OCCN2CCN(c3cc4c(cc3F)c(=O)c(C(=O)O)cn4-c3ccc(F)cc3)CC2)=C1c1ccc(F)cc1
- MIC50 [1]: 1.1 µg/mL (≈ 1.82 µM)
- MIC50 [2]: 0.2 µg/mL (≈ 0.33 µM)
- MIC50 [3]: 0.34 µg/mL (≈ 0.561 µM)

SMILES: Cc1ccc(C2=C(OCCN3CCN(c4cc5c(cc4F)c(=O)c(C(=O)O)cn5-c4ccc(F)cc4)CC3)COC2=O)cc1
- MIC50 [1]: 2 µg/mL (≈ 3.32 µM)
- MIC50 [2]: 0.82 µg/mL (≈ 1.36 µM)
- MIC50 [3]: 0.45 µg/mL (≈ 0.748 µM)

SMILES: CCn1cc(C(=O)O)c(=O)c2cc(F)c(N3CCN(CCOC4=C(c5ccc(Br)cc5)C(=O)OC4)CC3)cc21
- MIC50 [1]: 13.5 µg/mL (≈ 22.5 µM)
- MIC50 [2]: > 25 µg/mL
- MIC50 [3]: 21.6 µg/mL (≈ 36 µM)

- IC50 [4]: 0.1 µM
SMILES: O=C1OCC(OCCN2CCOCC2)=C1c1ccc(O)cc1

SMILES: CCn1cc(C(=O)O)c(=O)c2cc(F)c(N3CCN(CCOC4=C(c5ccc(Cl)cc5)C(=O)OC4)CC3)nc21
- MIC50 [1]: 9.6 µg/mL (≈ 17.2 µM)
- MIC50 [2]: 13.2 µg/mL (≈ 23.7 µM)
- MIC50 [3]: 24.9 µg/mL (≈ 44.7 µM)

SMILES: CCn1cc(C(=O)O)c(=O)c2cc(F)c(N3CCN(CCOC4=C(c5ccccc5)C(=O)OC4)CC3)nc21
- MIC50 [1]: 5.6 µg/mL (≈ 10.7 µM)
- MIC50 [2]: 12.6 µg/mL (≈ 24.1 µM)
- MIC50 [3]: 6.8 µg/mL (≈ 13 µM)

SMILES: O=C1OCC(OCCN2CCN(c3cc4c(cc3F)c(=O)c(C(=O)O)cn4-c3ccc(F)cc3)CC2)=C1c1ccccc1F
- MIC50 [1]: 0.67 µg/mL (≈ 1.11 µM)
- MIC50 [2]: 0.2 µg/mL (≈ 0.33 µM)
- MIC50 [3]: 0.21 µg/mL (≈ 0.347 µM)
- IC50 [4]: 2.81 µM
- IC50 [5]: 3.69 µM

SMILES: CCn1cc(C(=O)O)c(=O)c2cc(F)c(N3CCN(CCOC4=C(c5ccccc5F)C(=O)OC4)CC3)nc21
- MIC50 [1]: 2.6 µg/mL (≈ 4.81 µM)
- MIC50 [2]: 1.6 µg/mL (≈ 2.96 µM)
- MIC50 [3]: 2.6 µg/mL (≈ 4.81 µM)

SMILES: O=C1OCC(OCCN2CCN(c3cc4c(cc3F)c(=O)c(C(=O)O)cn4C3CC3)CC2)=C1c1ccccc1F
- MIC50 [1]: 0.11 µg/mL (≈ 0.199 µM)
- MIC50 [2]: 0.09 µg/mL (≈ 0.163 µM)
- MIC50 [3]: 0.19 µg/mL (≈ 0.344 µM)
- IC50 [4]: 0.12 µM
- IC50 [5]: 1.15 µM
